# Screens deposited in PubChem BioAssay by several laboratories.
# MEKK2mut PB1 HTS: signal of MEK5 binding to mutant human MEKK2 PB1 domain; percent response, % at 10 µM; AID 1530; 0.35% of 290,000 active; bead flow cytometry, Alexa488-MEK5 binding to MEKK2 mutant; in the data active = percent response above about 24%, passing the limit was not always enough
# DNA FID counter: fluorescent intercalator displacement, NS3 helicase counter-screen | DNA fluorescent intercalator displacement, fluorescence | inhibition, % at 7.9 µM | 0.17% of 290,000 active; in the data active = inhibition above about 37%;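 also: 0% = vehicle and 100% = reference compound; higher means more ethidium bromide displaced from hairpin DNA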
# T cruzi repl: blocks replication of Trypanosoma cruzi; T. cruzi beta-gal in NIH3T3, luminescence, 90 h; 1.4% of 300,000 active; inhibition, % (concentration not given with the values);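 active = mean inhibition across valid replicates above about 55%, limit read from the data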;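 also: signal also drops with host cell toxicity which is not excluded here; 0% = plate median of DMSO wells and 100% = zero luminescence signal; higher percent means less beta-gal luminescence so fewer parasites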
#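 System: mouse NIH/3T3 fibroblasts infected with β-gal-expressing T. cruzi Tulahuen C4 / Input: NIH/3T3 cells, 5,000 per well / Buffer or medium: Low-serum DMEM with 2% FBS / Probe or stimulus: 5000 reporter trypomastigotes per well / Schedule: ≥90 h infection period, 3 h prior cell attachment / Measured by: GalScreen luminescence, 60 min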
# MEKK2wt PB1 HTS: raises or lowers MEK5 binding to wildtype human MEKK2 PB1 domain. bead flow cytometry, Alexa488-MEK5 binding to MEKK2 WT; actives lie on both sides. binding response (% of control), % at 10 µM. 1.1% of 290,000 active; in the data active = binding response below about 67% or above about 130%
# HCV NS3 hel inh: blocks Hepatitis C virus NS3 helicase unwinding. AID 1800. inhibition, % at 10.9 µM. NS3 helicase DNA unwinding, Cy5 molecular beacon fluorescence. 0.56% of 290,000 active;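 active = inhibition above the mean of all tested compounds plus 3 SD, set per campaign, cut at about 35% in these data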;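 also: 0% = DMSO wells and 100% = thioflavine S control wells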
#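 Control set: DMSO versus 110 µM thioflavine S; Material: NS3 helicase fragment of HCV; Measured by: Cy5 fluorescence at 0 and 60 min, beacon hairpin quenching; Read-out basis: percent inhibition from t60/t0 fluorescence ratio; Times: reaction time 60 min, 25 °C; Repeats: single replicate; Compound dosing: single dose, 10.9 µM nominal final, DMSO 0.8% final.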
# MEKK3 PB1 HTS: MEKK3-MEK5 PB1 interaction, increase or decrease; Q99759; bead-based flow cytometry, Alexa488-MEK5 binding to MEKK3; actives lie on both sides; 0 = blocked by unlabeled MEK5, 100 = vehicle; binding response (% of control), % at 10 µM; 1.4% of 290,000 active; AID 1529;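 active = binding response more than 3 SD above or below the average of its plate-row segment, actives on both sides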;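 also: Alexa488 bead fluorescence after subtracting the streptavidin-only scavenger bead signal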
# Target sequence (Q99759 whole entry, looked up): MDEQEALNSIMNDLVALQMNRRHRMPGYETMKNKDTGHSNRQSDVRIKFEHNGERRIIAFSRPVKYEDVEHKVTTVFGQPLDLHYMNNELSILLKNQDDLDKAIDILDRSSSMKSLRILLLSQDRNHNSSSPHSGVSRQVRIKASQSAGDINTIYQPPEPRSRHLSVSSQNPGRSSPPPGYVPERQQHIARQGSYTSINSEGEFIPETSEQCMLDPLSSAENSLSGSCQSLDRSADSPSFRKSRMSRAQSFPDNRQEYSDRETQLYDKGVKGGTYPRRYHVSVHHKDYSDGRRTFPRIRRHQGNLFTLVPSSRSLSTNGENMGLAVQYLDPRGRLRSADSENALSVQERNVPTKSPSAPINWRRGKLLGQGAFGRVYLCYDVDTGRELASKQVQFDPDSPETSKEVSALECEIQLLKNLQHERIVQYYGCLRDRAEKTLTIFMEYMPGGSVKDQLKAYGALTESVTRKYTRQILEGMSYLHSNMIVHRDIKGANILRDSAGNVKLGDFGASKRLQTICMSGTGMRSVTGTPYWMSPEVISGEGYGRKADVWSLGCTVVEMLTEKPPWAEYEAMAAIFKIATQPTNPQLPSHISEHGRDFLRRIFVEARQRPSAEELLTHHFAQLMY
# The depositor's hits bear a star; u = inconclusive; x = no result shown. Hits are enriched below; roughly 4.1% of the tested compounds scored in any of these assays.
SMILES,MEKK2mut PB1 HTS,DNA FID counter,T cruzi repl,MEKK2wt PB1 HTS,HCV NS3 hel inh,MEKK3 PB1 HTS
Cc1occc(=O)c1O,3.0,-0.2,-14.6,98.0,0.5,99.0
Cc1ccc2c(c1)c1c(n2CC(O)CN2CCOCC2)CCCC1 (configuration not stated),20.0,3.3,-9.8,19.0*,-22.1,102.0
CC(C)N1CC(COc2ccc(Cl)cc2Cl)OC1=O (configuration not stated),0.0,-18.4,-0.8,98.0,-3.4,96.0
CC(C)c1ccc(NC2CCCN(C(=O)c3n[nH]c4c3CCC4)C2)cc1 (configuration not stated),2.0,-33.3,2.7,105.0,0.8,103.0
Cc1ccn2c(Nc3ccc4c(c3)OCO4)c(-c3ccc(O)cc3)nc2c1,25.0,1.0,10.8,114.0,-50.9,126.0
COc1cc(OC)cc(C(=O)Nc2nc(-c3ccccc3)c(-c3ccccc3)o2)c1,2.0,-1.2,28.5,108.0,-7.1,154.0*
COc1cc(CNCc2ccncc2)cc(Br)c1OCc1ccccc1F,12.0,9.5,55.1*,113.0,-39.3,98.0
COc1ccc(N=C2NN=C(c3ccc4c(c3)OCCO4)CS2)cc1,4.0,-6.0,1.1,102.0,5.4,105.0
COC(=O)C1=C(Nc2ccc(C)cc2)C=C(C)C(C(=O)OC)C1c1cccc(OC)c1 (configuration not stated),3.0,-17.7,58.0*,99.0,-3.0,108.0
CCOc1ccc2nc(NC(=O)C3CCN(c4cnccn4)CC3)sc2c1,0.0,-4.7,60.7*,99.0,-21.4,102.0
Cc1c(/C=N\NC(=O)C2COc3ccc(C(C)(C)C)cc3O2)c2ccccc2n1C (configuration not stated),0.0,-2.9,65.8*,98.0,-4.8,111.0
CCn1c(SCC(=O)Nc2ccccc2OC)nc(O)cc1=O,-3.0,-33.0,-9.7,100.0,2.5,98.0
CC(C)=CCCC(C)CN1CCC(n2nccc2NC(=O)c2ccc3c(c2)OCO3)CC1 (configuration not stated),12.0,29.5,56.6*,118.0,-46.9,100.0
Cc1ccccc1-n1c(SCC(=O)N/N=C/c2c(C)nn(-c3ccccc3)c2C)nc2ccccc2c1=O,-1.0,-14.8,56.4*,97.0,3.0,99.0
O=C(CSc1nnc2c(Cl)cc(C(F)(F)F)cn12)Nc1ccc2c(c1)OCO2,-6.0,-6.6,5.9,87.0,5.1,87.0
Cc1cccc(OS(=O)(=O)NC(=O)OCC2CCCN3CCCCC23)c1 (configuration not stated),4.0,1.6,0.3,103.0,4.7,101.0
Cc1ccc2sc(N(CCCN(C)C)C(=O)c3ccc(S(=O)(=O)N4CCOCC4)cc3)nc2c1C,x,x,66.1*,x,x,x
Cc1cc(Cl)ccc1OCC(=O)Nc1ccccc1N1CCOCC1,3.0,-6.1,24.8,107.0,-2.4,109.0
CCC(=O)NC(c1ccc(OC)c(OC)c1)c1cc(Cl)c2cccnc2c1O (configuration not stated),3.0,-17.9,62.4*,100.0,5.8,105.0
CC(=S)/C=C1\Sc2ccccc2N1C,-7.0,-5.3,69.1*,82.0,0.4,88.0
Nc1c(S(=O)(=O)c2cccc(Cl)c2)c2nc3ccccc3nc2n1/N=C/c1ccc(O)c(O)c1,-9.0,8.2,62.0*,101.0,10.6,109.0
COC(=O)NCC(c1cccnc1)N1CCOCC1 (configuration not stated),0.0,-0.1,-4.1,100.0,-3.6,107.0
CCc1cc(CNC(=O)CCc2nnc(CCCc3ccccc3)o2)on1,-10.0,-10.0,-4.0,90.0,6.3,103.0
N#Cc1c(NC(=O)c2cnccn2)sc2c1CCCC2,-3.0,2.2,-10.0,86.0,0.5,88.0
CCc1cccc(Nc2c([N+](=O)[O-])cc(C(=O)N3CC(=O)Nc4ccccc43)cc2[N+](=O)[O-])c1,32.0,-5.9,77.4*,125.0,2.1,110.0
SMILES,MEKK2mut PB1 HTS,DNA FID counter,T cruzi repl,MEKK2wt PB1 HTS,HCV NS3 hel inh,MEKK3 PB1 HTS
O=C(Nc1ccc(OC(F)F)c(Cl)c1)C(c1ccccc1)c1ccccc1,4.0,-1.5,60.4*,134.0,1.1,147.0*
COc1cc(-c2c(NC(=O)c3ccco3)oc3ccccc3c2=O)cc(OC)c1OC,5.0,-24.4,-0.3,99.0,4.3,100.0
Cc1nc2scc(C)n2c(=O)c1S(=O)(=O)N1CCN(c2cccc(C(F)(F)F)c2)CC1,-6.0,-25.4,15.6,95.0,-5.1,104.0
CCc1ccc(CN2CCCC(CCC(=O)N3CCN(c4ccccn4)CC3)C2)o1 (configuration not stated),-1.0,-2.4,59.2*,99.0,-3.8,99.0
CSc1cccc(NC(=S)N(Cc2ccc(C)cc2)Cc2ccccn2)c1,-5.0,-10.1,55.3*,104.0,-4.4,102.0
CC(C)Cc1ccc(CN2CCCC(NC(=O)Cn3cnnn3)C2)cc1 (configuration not stated),14.0,3.5,u,124.0,-32.6,105.0
Cc1ccc(C)c(N2C(=N)S/C(=C\c3ccc(-c4ccccc4C(=O)O)o3)C2=O)c1,-44.0,-21.9,-3.0,66.0,20.8,123.0
Cc1ccccc1CN(c1ccc(C(=O)N/N=C/c2ccc(OCC(N)=O)cc2)cc1)S(C)(=O)=O,-14.0,-35.1,10.0,81.0,-10.2,83.0
CCc1noc(C)c1C(=O)NNC(=O)COc1ccc(Br)cc1,4.0,-4.8,-9.9,107.0,-7.0,103.0
COc1ccc(CCNC(=O)C2CCCN(Cc3nc(-c4ccccc4C)oc3C)C2)cc1OC (configuration not stated),x,21.9,46.5,x,-45.1,x
O=C(CCl)c1ccc2c(c1)CCN2C(=O)C1CCCCC1,-7.0,-8.8,89.8*,97.0,-49.0,117.0
COc1ccc(-c2nnn(Cc3ccccc3)n2)cc1OC,1.0,-25.3,13.4,104.0,2.7,103.0
CC(C)N1C(=O)/C(=C\c2nc3ccccc3c(=O)n2-c2ccccc2)c2ccccc21,-2.0,-4.2,70.6*,98.0,-14.7,108.0
CCN(CC)CCNC(=S)Nc1ccc2nc(N3CCCC3)cc(C)c2c1,-2.0,48.7*,53.6,103.0,-1.2,112.0
Clc1ccc(Cl)c(OCCCCN2CCNCC2)c1,12.0,17.9,60.3*,115.0,-6.1,104.0
CCC(C(=O)NCCCN1CCN(C)CC1)n1nc(C)n2c(cc3occc32)c1=O (configuration not stated),-1.0,-8.6,4.2,106.0,-7.4,97.0
CCC(Oc1ccccc1)C(=O)Nc1ccc(C)c(S(=O)(=O)N2CCOCC2)c1 (configuration not stated),x,x,5.4,x,x,x
O=C(NCCC1=CCCCC1)C1CCN(S(=O)(=O)N2CCCC2)CC1,1.0,-24.2,-17.3,104.0,-17.0,105.0
